# Test results: ChEMBL document CHEMBL3352730, “Synthesis and effects on cell viability of flavonols and 3-methyl ether derivatives on human leukemia cells” (Eur J Med Chem, 2014)
# Active and inactive are the calls of the source. The rule behind the calls is not given here.
# What was measured:
# HL-60 [1] = test: Induction of apoptosis in human HL60 cells assessed as pro-caspase-3 cleavage by Western blotting method; assay type: functional, cell-based
# Outline: (§1)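 Cells were exposed to a range of compound concentrations and harvested at 24 h. Lysates were immunoblotted for caspase proforms and cleaved forms, and for Bcl-2 family proteins.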
# HL-60 [2] = test: Induction of cell cycle arrest in human HL60 cells assessed as accumulation at G1 phase at 10 uM after 24 hrs by propidium iodide staining based flow cytometry (reference value: 53 +/- 1.1%); assay type: functional
# HL-60 [3] = test: Induction of cell cycle arrest in human HL60 cells assessed as accumulation at G1 phase at 10 uM after 48 hrs by propidium iodide staining based flow cytometry (reference value: 60.4 +/- 0.4%); assay type: functional
# MOLT-3 [4] = test: Reduction in Bid expression in human MOLT3 cells by Western blotting method; assay type: functional, cell-based
# Outline: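 Cells (HL-60, Molt-3 or U937) were incubated with increasing concentrations of compound and harvested at 24 h. Cell lysates were then immunoblotted for Bid and other Bcl-2 family members.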
# HL-60 [5] = test: Induction of cell cycle arrest in human HL60 cells assessed as accumulation at G2/M phase at 10 uM after 12 hrs by propidium iodide staining based flow cytometry (reference value: 18.5 +/- 0.5%); assay type: functional
# U-937 [6] = test: Induction of apoptosis in human U937 cells assessed as pro-caspase-9 cleavage by Western blotting method; assay type: functional, cell-based
# Outline: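 U937 cells exposed to increasing concentrations of the flavonol and harvested at 24 h. Lysates were immunoblotted with antibodies that detect both the pro-caspases and their cleaved forms.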
# U-937 [7] = test: Induction of cell cycle arrest in human U937 cells assessed as accumulation at subG1 phase at 10 uM after 12 hrs by propidium iodide staining based flow cytometry (reference value: 4.6 +/- 0.9%); assay type: functional
# HL-60 [8] = test: Induction of apoptosis in human HL60 cells at 30 uM after 24 hrs by propidium iodide staining based flow cytometry (reference value: 3.8 +/- 0.6%); assay type: functional
# U-937 [9] = test: Induction of cell cycle arrest in human U937 cells assessed as accumulation at subG1 phase at 10 uM after 24 hrs by propidium iodide staining based flow cytometry (reference value: 3.9 +/- 0.8%); assay type: functional
# U-937 [10] = test: Induction of cell cycle arrest in human U937 cells assessed as accumulation at S phase at 1 uM after 24 hrs by propidium iodide staining based flow cytometry (reference value: 18.6 +/- 0.3%); assay type: functional
# U-937 [11] = test: Cytotoxicity against human U937 cells at 30 uM incubated for 24 hrs followed of 0.5 ug/mL TRAIL exposure for 24 hrs by MTT assay; assay type: functional, cell-based
# Outline: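 U937 cells, MTT viability read-out. One arm received TRAIL at 0.5 µg/mL together with compound at 30 µM for 48 h. The other arm had compound for 24 h, then TRAIL for 24 h. Three independent experiments, each in triplicate.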
# HL-60 [12] = test: Induction of apoptosis in human HL60 cells in presence of 10 uM MEK1/2 inhibitor PD98059 after 24 hrs by propidium iodide staining based flow cytometry; assay type: functional
# U-937 [13] = test: Induction of cell cycle arrest in human U937 cells assessed as accumulation at G2/M phase at 1 uM after 12 hrs by propidium iodide staining based flow cytometry (reference value: 24.2 +/- 1.2%); assay type: functional
# [14] = target: c-Jun N-terminal kinase, JNK (Homo sapiens) (UniProt P45983+P53779+P45984); test: Increase in JNK/SAPK phosphorylation in human HL60 cells at 10 to 30 uM after 2 to 6 hrs by Western blotting method; assay type: cell-based; conditions: HL-60
# Outline: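 HL-60 cells were incubated for a time course. Extracts were immunoblotted with phospho-specific antibodies for ERK 1/2, JNK/SAPK and p38MAPK. Membranes were then stripped and reprobed for the total kinases as loading controls.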
# HL-60 [15] = test: Induction of cell cycle arrest in human HL60 cells assessed as accumulation at S phase at 3 uM after 12 hrs by propidium iodide staining based flow cytometry (reference value: 14.7 +/- 0.3%); assay type: functional
# U-937 [16] = test: Induction of apoptosis in human U937 cells assessed as pro-caspase-6 cleavage by Western blotting method; assay type: functional, cell-based; outline: as §1
# MOLT-3 [17] = test: Induction Bax cleavage in human MOLT3 cells at 3 uM by Western blotting method; assay type: functional, cell-based; outline: as §1
# HL-60 [18] = test: Induction of cell cycle arrest in human HL60 cells assessed as accumulation at S phase at 1 uM after 12 hrs by propidium iodide staining based flow cytometry (reference value: 14.7 +/- 0.3%); assay type: functional
# U-937 [19] = test: Induction of cell cycle arrest in human U937 cells assessed as accumulation at subG1 phase at 1 uM after 12 hrs by propidium iodide staining based flow cytometry (reference value: 4.6 +/- 0.9%); assay type: functional
# HL-60 [20] = test: Induction of cell cycle arrest in human HL60 cells assessed as accumulation at G2/M phase at 1 uM after 24 hrs by propidium iodide staining based flow cytometry (reference value: 22.5 +/- 0.9%); assay type: functional
# U-937 [21] = test: Induction of cell cycle arrest in human U937 cells assessed as accumulation at S phase at 1 uM after 48 hrs by propidium iodide staining based flow cytometry (reference value: 18.9 +/- 0.2%); assay type: functional
# HL-60 [22] = test: Induction of apoptosis in human HL60 cells assessed as pro-caspase-8 processing at 3 and 10 uM after 6 to 24 hrs by immunoblotting method; assay type: functional, cell-based
# Outline: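 Kinetic and dose-response immunoblots. Cells were treated, harvested at the indicated times, and probed with antibodies that detect both procaspase-8/-9 and their cleaved fragments.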
# HL-60 [23] = test: Induction of cell cycle arrest in human HL60 cells assessed as accumulation at S phase at 3 uM after 24 hrs by propidium iodide staining based flow cytometry (reference value: 17.9 +/- 0.6%); assay type: functional
# U-937 [24] = test: Induction of cell cycle arrest in human U937 cells assessed as accumulation at S phase at 3 uM after 12 hrs by propidium iodide staining based flow cytometry (reference value: 20.5 +/- 0.8%); assay type: functional
# U-937 [25] = test: Induction of apoptosis in human U937 cells assessed as increase in caspase 3/7 activity using DEVD-pNA substrate at 10 uM after 24 hrs; assay type: functional, cell-based
# Outline: (§2)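 Cells were given 10 µM for 24 h. Lysates were assayed for cleavage of DEVD-pNA (caspase-3/7), IETD-pNA (caspase-8) and LEHD-pNA (caspase-9). Results are expressed as fold over control, from three independent experiments in triplicate.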
# MOLT-3 [26] = test: Induction of apoptosis in human MOLT3 cells assessed as pro-caspase-3 cleavage by Western blotting method; assay type: functional, cell-based; outline: as §1
# U-937 [27] = test: Induction of cell cycle arrest in human U937 cells assessed as accumulation at G2/M phase at 10 uM after 24 hrs by propidium iodide staining based flow cytometry (reference value: 22.8 +/- 1.6%); assay type: functional
# HL-60 [28] = test: Induction of apoptosis in human HL60 cells in presence of 10 uM MEK1/2 inhibitor U0126 after 24 hrs by propidium iodide staining based flow cytometry; assay type: functional
# HL-60 [29] = test: Induction of cell cycle arrest in human HL60 cells assessed as accumulation at G1 phase at 3 uM after 12 hrs by propidium iodide staining based flow cytometry (reference value: 57.2 +/- 0.9%); assay type: functional
# MOLT-3 [30] = test: Induction of apoptosis in human MOLT3 cells assessed as increase in caspase 3/7 activity using DEVD-pNA substrate at 10 uM after 24 hrs; assay type: functional, cell-based; outline: as §2
smiles,measurement,setting,value
O=c1c(O)c(-c2ccc(Br)cc2)oc2ccccc12,Activity,HL-60 [1],Active
same,Activity,HL-60 [2],37.3%
same,Activity,HL-60 [3],18.4%
same,Activity,MOLT-3 [4],Active
same,Activity,HL-60 [5],13.4%
same,Activity,U-937 [6],Active
same,Activity,U-937 [7],4.3%
same,Activity,HL-60 [8],51.8%
same,Activity,U-937 [9],13.8%
same,Activity,U-937 [10],18.9%
same,Activity,U-937 [11],Active
same,fold change (FC),HL-60 [12],2
same,Activity,U-937 [13],25.1%
same,Activity,[14],Active
same,Activity,HL-60 [15],14.8%
same,Activity,U-937 [16],Active
same,Activity,MOLT-3 [17],Active
same,Activity,HL-60 [18],15.6%
same,Activity,U-937 [19],3.3%
same,Activity,HL-60 [20],22.5%
same,Activity,U-937 [21],19.6%
same,Activity,HL-60 [22],Active
same,Activity,HL-60 [23],17.6%
same,Activity,U-937 [24],22.4%
same,Activity,U-937 [25],Active
same,Activity,MOLT-3 [26],Active
same,Activity,U-937 [27],18.7%
same,fold change (FC),HL-60 [28],2
same,Activity,HL-60 [29],56.7%
same,Activity,MOLT-3 [30],Active
